Measured values from ChEMBL document CHEMBL1240500, “Peptidyl alpha-ketoamides with nucleobases, methylpiperazine, and dimethylaminoalkyl substituents as calpain inhibitors” (J Med Chem, 2010).

Key:
[1] = target: T1, Calpain-1 catalytic subunit (Sus scrofa, UniProt P35750); test: Inhibition of porcine erythrocyte calpain 1
T1 sequence (P35750 whole entry): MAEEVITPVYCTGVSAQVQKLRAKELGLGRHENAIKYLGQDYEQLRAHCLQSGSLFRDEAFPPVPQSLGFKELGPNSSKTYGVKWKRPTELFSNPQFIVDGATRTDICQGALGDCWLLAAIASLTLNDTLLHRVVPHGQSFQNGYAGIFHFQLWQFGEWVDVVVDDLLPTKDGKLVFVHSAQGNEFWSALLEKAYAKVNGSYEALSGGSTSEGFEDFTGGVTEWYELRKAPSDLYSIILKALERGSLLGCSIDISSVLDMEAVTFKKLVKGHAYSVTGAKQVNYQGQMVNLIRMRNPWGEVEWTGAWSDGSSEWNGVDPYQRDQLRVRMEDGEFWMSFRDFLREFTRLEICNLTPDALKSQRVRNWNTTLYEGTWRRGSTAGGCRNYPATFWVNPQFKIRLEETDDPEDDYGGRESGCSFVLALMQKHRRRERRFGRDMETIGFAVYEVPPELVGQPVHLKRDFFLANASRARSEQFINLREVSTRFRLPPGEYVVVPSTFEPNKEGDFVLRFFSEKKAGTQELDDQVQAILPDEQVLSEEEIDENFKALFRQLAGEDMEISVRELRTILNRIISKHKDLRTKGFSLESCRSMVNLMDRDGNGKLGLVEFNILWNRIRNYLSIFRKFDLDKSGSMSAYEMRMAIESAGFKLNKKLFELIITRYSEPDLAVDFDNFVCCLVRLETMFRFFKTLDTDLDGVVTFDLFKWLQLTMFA

[2] = target: T2, Calpain-2 catalytic subunit (Sus scrofa, UniProt P43367); test: Inhibition of porcine kidney calpain 2
T2 sequence (P43367 whole entry): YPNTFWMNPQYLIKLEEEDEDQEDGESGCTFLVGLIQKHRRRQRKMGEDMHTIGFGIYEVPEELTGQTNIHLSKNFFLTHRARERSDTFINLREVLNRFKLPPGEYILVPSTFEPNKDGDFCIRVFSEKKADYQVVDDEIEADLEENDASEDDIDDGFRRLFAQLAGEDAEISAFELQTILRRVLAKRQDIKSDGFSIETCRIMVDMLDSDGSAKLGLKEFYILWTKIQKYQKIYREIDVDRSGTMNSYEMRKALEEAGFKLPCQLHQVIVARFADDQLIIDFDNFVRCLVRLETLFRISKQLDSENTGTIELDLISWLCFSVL

[3] = target: Cathepsin B (Homo sapiens, UniProt P07858); test: Inhibition of human liver cathepsin B
Outline: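 Human liver cathepsin B was DTT-activated (final 0.4 µM) in 0.1 M NaHPO4 pH 6.0 with 1.25 mM EDTA, 0.01% Brij and <5% DMSO. Cbz-Arg-Arg-AMC was used at 0.5, 0.2 and 0.1 µM, with ≥5 inhibitor concentrations. AMC fluorescence was read at ex 360/em 465 nm. Ki was taken from Dixon plots of 1/v versus [I].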

[4] = target: T3, Calpain-1 catalytic subunit (Sus scrofa) (UniProt P35750); test: Ratio of compound Ki to AK295 Ki for porcine erythrocyte calpain 1
T3 sequence (whole entry): T1 sequence (P35750 whole entry)

[5] = Drug level in C57BL/6 mouse brain at 24 mg/kg, sc after 8 hrs by HPLC analysis; assay type: ADME, organism-based; design: dose 24 mg/kg, route subcutaneous; settings: read-out: Drug uptake
Outline: (§1)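 7-week-old female C57BL/6 mice (N = 3 per time point) got 24 mg/kg subcutaneously, were perfused with buffered saline at 37 °C, and were killed at 1, 2, 4 or 8 h. Brain was homogenized 5% w/v in water with internal standard spiked in. LC-MS/MS used ESI+ MRM and a Symmetry Shield C18 column. Quantitation was by peak-area ratio against plasma calibration standards.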

[6] = Drug level in C57BL/6 mouse brain at 24 mg/kg, sc after 2 hrs by HPLC analysis; assay type: ADME, organism-based; design: dose 24 mg/kg, route subcutaneous; settings: read-out: Drug uptake; outline: as §1
[7] = Drug level in C57BL/6 mouse spleen at 24 mg/kg, sc after 1 hr by HPLC analysis; assay type: ADME, organism-based; design: dose 24 mg/kg, route subcutaneous; settings: read-out: Drug uptake
Outline: (§2)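 7-week-old female C57BL/6 mice got 24 mg/kg subcutaneously (N = 2) or intravenously (N = 3). They were perfused with buffered saline at 37 °C and killed at 1 h. Tissues were homogenized 5% w/v in water with internal standard. LC-MS/MS used ESI+ MRM and a Zorbax Extend C18 column. Concentration came from the analyte/internal-standard area ratio against calibration standards made in undosed control tissue (0.10–1.00 µM). Errors came from repeat injections.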

[8] = Drug level in C57BL/6 mouse heart at 24 mg/kg, sc after 1 hr by HPLC analysis; assay type: ADME, organism-based; design: dose 24 mg/kg, route subcutaneous; settings: read-out: Drug uptake; outline: as §2
[9] = Drug level in C57BL/6 mouse heart at 24 mg/kg, iv after 1 hr by HPLC analysis; assay type: ADME, organism-based; design: dose 24 mg/kg, route intravenous; settings: read-out: Drug uptake; outline: as §2
[10] = Drug level in C57BL/6 mouse liver at 24 mg/kg, iv after 1 hr by HPLC analysis; assay type: ADME, organism-based; design: dose 24 mg/kg, route intravenous; settings: read-out: Drug uptake; outline: as §2
[11] = Drug level in C57BL/6 mouse kidney at 24 mg/kg, iv after 1 hr by HPLC analysis; assay type: ADME, organism-based; design: dose 24 mg/kg, route intravenous; settings: read-out: Drug uptake; outline: as §2
[12] = Drug level in C57BL/6 mouse kidney at 24 mg/kg, sc after 1 hr by HPLC analysis; assay type: ADME, organism-based; design: dose 24 mg/kg, route subcutaneous; settings: read-out: Drug uptake; outline: as §2
[13] = Drug level in C57BL/6 mouse spleen at 24 mg/kg, iv after 1 hr by HPLC analysis; assay type: ADME, organism-based; design: dose 24 mg/kg, route intravenous; settings: read-out: Drug uptake; outline: as §2
[14] = Drug level in C57BL/6 mouse peripheral nerve at 24 mg/kg, iv after 1 hr by HPLC analysis; assay type: ADME, organism-based; design: dose 24 mg/kg, route intravenous; settings: read-out: Drug uptake; outline: as §2
[15] = Drug level in C57BL/6 mouse serum at 24 mg/kg, sc after 1 hr by HPLC analysis; assay type: ADME, organism-based; design: dose 24 mg/kg, route subcutaneous; settings: read-out: Drug uptake; outline: as §2
[16] = Drug level in C57BL/6 mouse liver at 24 mg/kg, sc after 1 hr by HPLC analysis; assay type: ADME, organism-based; design: dose 24 mg/kg, route subcutaneous; settings: read-out: Drug uptake; outline: as §2

SMILES | Ki [1] | Ki [2] | Ki [3] | Ratio [4] | other results
CCC(NC(=O)[C@H](CC(C)C)NC(=O)OCc1ccccc1)C(=O)C(=O)NCCCn1ccc(N)nc1=O (some centres undefined) | 165 nM | 1140 nM | 750 nM |  | 
CCC(NC(=O)[C@H](CC(C)C)NC(=O)OCc1ccccc1)C(=O)C(=O)NCCCn1cnc2c(N)ncnc21 (some centres undefined) | 53 nM | 70 nM | 800 nM | 3 | concentration at 8 h [5]: 1170 ng/g
CC(C)C[C@H](NC(=O)OCc1ccccc1)C(=O)NC(Cc1ccccc1)C(=O)C(=O)NCCCN1CCN(C)CC1 (some centres undefined) | 1370 nM | 6360 nM | 111000 nM |  | 
CC(C)C[C@H](NC(=O)OCc1ccccc1)C(=O)NC(Cc1ccccc1)C(=O)C(=O)NCCN(C)C (some centres undefined) | 711 nM | 3520 nM | 475000 nM |  | 
CC(C)C[C@H](NC(=O)OCc1ccccc1)C(=O)NC(Cc1ccccc1)C(=O)C(=O)NCCCn1cnc2c(N)ncnc21 (some centres undefined) | 55 nM | 68 nM | 1750 nM | 3 | 
CCC(NC(=O)[C@H](CC(C)C)NC(=O)OCc1ccccc1)C(=O)C(=O)NCCCN1CCN(C)CC1 (some centres undefined) | 640 nM | 286 nM | 1420 nM |  | concentration at 2 h [6]: 1140 ng/g
CC(C)C[C@H](NC(=O)OCc1ccccc1)C(=O)NC(Cc1ccccc1)C(=O)C(=O)NCCCN(C)C (some centres undefined) | 226 nM | 844 nM | 75500 nM |  | 
CCC(NC(=O)[C@H](CC(C)C)NC(=O)OCc1ccccc1)C(=O)C(=O)NCCCN1CCOCC1 (some centres undefined) | 150 nM | 41 nM | 6900 nM |  | concentration at 1 h [7]: 1380 ng/g; concentration at 1 h [8]: 541 ng/g; concentration at 1 h [9]: 561 ng/g; concentration at 1 h [10]: 943 ng/g; concentration at 1 h [11]: 1820 ng/g; concentration at 1 h [12]: 936 ng/g; concentration at 1 h [13]: 1320 ng/g; concentration at 1 h [14]: 333 ng/g; concentration at 1 h [15]: 895 ng/g; concentration at 1 h [16]: 1550 ng/g
CCC(NC(=O)[C@H](CC(C)C)NC(=O)OCc1ccccc1)C(=O)C(=O)NCCCn1cnc2c(N)nc(OC)nc21 (some centres undefined) | 23 nM | 77 nM | 880 nM | 3 | 
CC(C)C[C@H](NC(=O)OCc1ccccc1)C(=O)NC(Cc1ccccc1)C(=O)C(=O)NCCCn1ccc(N)nc1=O (some centres undefined) | 480 nM | 438 nM | 440 nM |  | 
COc1nc(N)c2ncn(CCCNC(=O)C(=O)C(Cc3ccccc3)NC(=O)[C@H](CC(C)C)NC(=O)OCc3ccccc3)c2n1 (some centres undefined) | 41 nM | 209 nM | 2340 nM | 3 | 
